According to ChEMBL document CHEMBL1212851, “Baculiferins A-O, O-sulfated pyrrole alkaloids with anti-HIV-1 activity, from the Chinese marine sponge Iotrochota baculifera” (Bioorg Med Chem, 2010):
Converted amounts (≈) assume the structure as drawn. The source made the active and inactive calls. The rule behind the calls is not given here.

Columns and labels:
Candida albicans [1] = experiment: Multidrug reversal activity in Candida albicans isolate GU5 assessed as brefeldin A MIC in presence of 30 uM compound expressing CDR1 and CDR2 by two fold dilution method
[2] = target: DNA dC->dU-editing enzyme APOBEC-3G (Homo sapiens) (UniProt Q9HC16); experiment: Binding affinity to human recombinant APOBEC3G at 20 ug/ml
Chain of DNA dC->dU-editing enzyme APOBEC-3G (Homo sapiens) (Q9HC16 whole entry): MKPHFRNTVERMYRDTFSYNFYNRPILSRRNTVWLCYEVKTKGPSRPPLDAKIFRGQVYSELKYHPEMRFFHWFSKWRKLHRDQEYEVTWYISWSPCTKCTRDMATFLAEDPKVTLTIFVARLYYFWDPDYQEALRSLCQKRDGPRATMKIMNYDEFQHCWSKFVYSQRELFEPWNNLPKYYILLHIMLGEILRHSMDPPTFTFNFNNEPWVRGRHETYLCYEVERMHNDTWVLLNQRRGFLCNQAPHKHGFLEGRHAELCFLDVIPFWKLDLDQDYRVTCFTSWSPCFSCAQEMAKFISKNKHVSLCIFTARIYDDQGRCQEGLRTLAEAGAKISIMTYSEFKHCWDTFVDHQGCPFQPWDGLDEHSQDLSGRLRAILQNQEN
Outline: (§1)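 Recombinant gp41, Vif or APOBEC3G each immobilized on a CM5 sensor chip in a separate flow cell. Binding monitored by surface plasmon resonance on a BIAcore instrument.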

Candida albicans [3] = experiment: Effect on brefeldin A MIC against Candida albicans isolate GU4 in presence of 30 uM compound by two fold dilution method
Bel-7402 = experiment: Cytotoxicity against human Bel7402 cells; format: functional, cell-based
BGC-823 = experiment: Cytotoxicity against human BGC823 cells; format: functional, cell-based
[4] = system: Human immunodeficiency virus 1; experiment: Antiviral activity against HIV1 infected in human HEK293 cells assessed as inhibition of viral replication; format: functional, organism-based
Outline: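 VSVG-pseudotyped HIV-luc virus system in HEK-293 cells, used to assess inhibition of HIV-1 replication.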

[5] = system: Human immunodeficiency virus 1; experiment: Binding affinity to HIV1 recombinant Vif at 20 ug/ml
Outline: as §1

A549 = experiment: Cytotoxicity against human A549 cells; format: functional, cell-based
[6] = system: Human immunodeficiency virus 1; experiment: Antiviral activity against HIV1 3B infected in human MAGI cells after 40 to 48 hrs assessed as inhibition of viral life cycle; format: functional, organism-based; conditions: Human immunodeficiency virus 1, 3B
Outline: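 HeLa-CD4-LTR-β-gal (MAGI) indicator cells plated at 6000 per well and infected with 2000 TCID50 HIV-1 IIIB. Compounds added in fourfold serial dilutions, five dilutions with four replicates each, at a final top concentration of half the 200 µg/mL stock dilution. Cells incubated 40–48 h at 37 °C in 5% CO2, then fixed, stained, and blue cells counted by microscopy. Single-round infection.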

[7] = system: Human immunodeficiency virus 1; experiment: Binding affinity to HIV1 recombinant gp41 at 20 ug/ml
Outline: as §1

A2780 = experiment: Cytotoxicity against human A2780 cells; format: functional, cell-based
[8] = system: Human immunodeficiency virus 1; experiment: Antiviral activity against HIV1 3B infected in human MT4 cells after 5 days by p24 antigen detection assay; format: functional, organism-based; conditions: Human immunodeficiency virus 1, 3B, MT4, 120 h
Outline: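 MT-4 cells infected with 10000 TCID50 HIV-1 IIIB for 2 h at 37 °C, washed, then plated at 5 × 10^4 cells per well. Compounds added from 250 µg/mL in fivefold serial dilutions, five dilutions with four replicates each. Cultures held 5 d at 37 °C in 5% CO2. On day 3 half the supernatant was replaced with fresh compound or medium. On day 5 supernatant p24 measured, inhibition computed relative to virus control, and IC50 taken by linear regression.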

HCT-8 = experiment: Cytotoxicity against human HCT8 cells; format: functional, cell-based; conditions: for IC50: pooled result: one value given for 4 cell lines, strains, targets or settings

| SMILES | MIC (Candida albicans [1]) [mg/L] | RU [2] [pg/mm2] | MIC (Candida albicans [3]) [mg/L] | Activity (Bel-7402) | Activity (BGC-823) | Activity [4] | RU [5] [pg/mm2] | Activity (A549) | IC50 [6] [mg/L] | RU [7] [pg/mm2] | Activity (A2780) | IC50 [8] [mg/L] | Activity (HCT-8) | IC50 (HCT-8) [µM] | IC50 (A2780) [µM] |
| --- | --- | --- | --- | --- | --- | --- | --- | --- | --- | --- | --- | --- | --- | --- | --- |
| O=C1C(c2ccc(O)c(O)c2)=c2c(c3c(n2CCc2ccc(O)cc2)=C(c2ccc(O)c(OS(=O)(=O)O)c2)C(=O)c2cc(O)c(OS(=O)(=O)O)cc2-3)-c2cc(O)c(O)cc21 [BACULIFERIN E] | 50 | 992 | 12.5 | inactive | inactive | inactive | 362 | inactive | 2.7 (≈ 3.15 µM) | 109 | inactive | 4.6 (≈ 5.36 µM) | inactive | – | – |
| O=C1C(c2ccc(O)c(O)c2)=C2C(=C(c3ccc(O)c(O)c3)C(=O)N2CCc2ccc(O)cc2)c2cc(O)c(O)cc21 [BACULIFERIN K] | – | – | – | inactive | inactive | inactive | 448 | inactive | < 0.4 | 523 | inactive | 5.5 (≈ 9.73 µM) | inactive | – | – |
| O=c1oc2cc(O)c(O)cc2c2c1[nH]c1c(=O)oc3cc(O)c(O)cc3c12 | – | – | – | inactive | inactive | inactive | 11.7 | inactive | – | – | inactive | – | inactive | – | – |
| O=C1C(c2ccc(O)c(O)c2)=c2c(c3c(n2CCc2ccc(O)cc2)=C(c2ccc(O)c(O)c2)C(=O)c2cc(O)c(O)cc2-3)-c2cc(O)c(O)cc21 [PURPURONE] | 25 | -26.3 | 12.5 | inactive | inactive | inactive | -25.7 | inactive | > 25 | -23 | inactive | > 25 | inactive | – | – |
| O=C(O)CN1C(=O)C(c2ccc(O)c(O)c2)=C2C1=C(c1ccc(O)c(O)c1)C(=O)c1cc(O)c(O)cc12 [BACULIFERIN N] | – | – | – | inactive | inactive | inactive | 597 | inactive | < 0.1 | 953 | inactive | 4.4 (≈ 8.74 µM) | inactive | – | – |
| O=C(O)Cn1c2c(c3c1=C(c1ccc(O)c(O)c1)C(=O)c1cc(O)c(O)cc1-3)-c1cc(O)c(O)cc1C(=O)C=2c1ccc(O)c(O)c1 [BACULIFERIN L] | – | 2170 | – | inactive | inactive | inactive | 1980 | inactive | 4.1 (≈ 6.45 µM) | 469 | inactive | 7 (≈ 11 µM) | inactive | – | – |
| O=C1C(c2ccc(O)c(O)c2)=C2C(=C(c3ccc(OS(=O)(=O)O)c(O)c3)C(=O)N2CCc2ccc(O)cc2)c2cc(O)c(O)cc21 | – | – | – | inactive | inactive | inactive | 638 | inactive | – | 1350 | inactive | – | inactive | – | – |
| O=C(O)Cn1c2c(c3c1=C(c1ccc(O)c(O)c1)C(=O)c1cc(O)c(OS(=O)(=O)O)cc1-3)-c1cc(O)c(O)cc1C(=O)C=2c1ccc(O)c(O)c1 [BACULIFERIN M] | 50 | 2460 | 12.5 | – | – | inactive | 1900 | – | 0.2 (≈ 0.279 µM) | 380 | inactive | 5 (≈ 6.99 µM) | – | 65.8 | – |
| O=C1C(c2ccc(O)c(OS(=O)(=O)O)c2)=c2c(c3c(n2CCc2ccc(O)cc2)=C(c2ccc(O)c(O)c2)C(=O)c2cc(O)c(OS(=O)(=O)O)cc2-3)-c2cc(O)c(O)cc21 [BACULIFERIN F] | 50 | 992 | 12.5 | inactive | inactive | inactive | 362 | inactive | 2.7 (≈ 3.15 µM) | 109 | inactive | 4.6 (≈ 5.36 µM) | inactive | – | – |
| O=C1C(c2ccc(O)c(O)c2)=c2c(c3c(n2CCc2ccc(O)cc2)=C(c2ccc(O)c(OS(=O)(=O)O)c2)C(=O)c2cc(O)c(OS(=O)(=O)O)cc2-3)-c2cc(OS(=O)(=O)O)c(O)cc21 [BACULIFERIN H] | – | 578 | – | inactive | inactive | inactive | 259 | inactive | 1.3 (≈ 1.39 µM) | 76.2 | inactive | 1.4 (≈ 1.49 µM) | inactive | – | – |
| O=c1oc2cc(O)c(O)cc2c2c1[nH]c1c(=O)oc3cc(O)c(OS(=O)(=O)O)cc3c12 [BACULIFERIN O] | – | – | – | – | – | inactive | – | – | – | – | inactive | – | – | 33.1 | – |
| O=C1C(c2ccc(O)c(OS(=O)(=O)O)c2)=c2c(c3c(n2CCc2ccc(O)cc2)=C(c2ccc(O)c(OS(=O)(=O)O)c2)C(=O)c2cc(O)c(O)cc2-3)-c2cc(O)c(O)cc21 [BACULIFERIN C] | – | 886 | – | inactive | inactive | inactive | 296 | inactive | 1.2 (≈ 1.4 µM) | 116 | inactive | 8.4 (≈ 9.79 µM) | inactive | – | – |
| O=C1C(c2ccc(O)c(O)c2)=C2C(=C(c3ccc(O)c(O)c3)C(=O)N2CCc2ccc(OS(=O)(=O)O)cc2)c2cc(O)c(O)cc21 | – | 765 | – | inactive | inactive | inactive | 529 | inactive | – | 1490 | inactive | – | inactive | – | – |
| O=C1C(c2ccc(O)c(O)c2)=c2c(c3c(n2CCc2ccc(O)cc2)=C(c2ccc(O)c(O)c2)C(=O)c2cc(O)c(OS(=O)(=O)O)cc2-3)-c2cc(O)c(O)cc21 [BACULIFERIN A] | 50 | 171 | 12.5 | inactive | inactive | inactive | 111 | inactive | 3.7 (≈ 4.76 µM) | 17.1 | inactive | 7.6 (≈ 9.77 µM) | inactive | – | – |
| O=C1C(c2ccc(O)c(O)c2)=c2c(c3c(n2CCc2ccc(O)cc2)=C(c2ccc(O)c(OS(=O)(=O)O)c2)C(=O)c2cc(O)c(O)cc2-3)-c2cc(O)c(O)cc21 [BACULIFERIN B] | 50 | 89.7 | 12.5 | inactive | inactive | inactive | 152 | inactive | 1.3 (≈ 1.67 µM) | 12.9 | inactive | 2.2 (≈ 2.83 µM) | inactive | – | – |
| O=C1C(c2ccc(O)c(O)c2)=c2c(c3c(n2CCc2ccc(O)cc2)=C(c2ccc(O)c(O)c2)C(=O)c2cc(O)c(OS(=O)(=O)O)cc2-3)-c2cc(OS(=O)(=O)O)c(O)cc21 [BACULIFERIN D] | 50 | – | 12.5 | inactive | inactive | inactive | – | inactive | – | – | inactive | – | inactive | – | – |
| O=C1C(c2ccc(O)c(OS(=O)(=O)O)c2)=c2c(c3c(n2CCc2ccc(O)cc2)=C(c2ccc(O)c(OS(=O)(=O)O)c2)C(=O)c2cc(O)c(OS(=O)(=O)O)cc2-3)-c2cc(O)c(O)cc21 [BACULIFERIN G] | – | 572 | – | – | – | inactive | 447 | – | 4.4 (≈ 4.69 µM) | 125 | – | 3.2 (≈ 3.41 µM) | – | 19.7 | 19.7 |
